Source: article PMC4377293 (The Biochemical journal, 2015)
“And” between values parts separate entries of the source, which are not always exact repeats. Equal values may be shown once. Blank lines part the entries; values can stand above or below the compound they belong to.

Experiments:
[1] = target: T1, human PRODH2 157–515 (HYPDH) (Homo sapiens, UniProt Q9UF12); experiment: Inhibition studies, standard o-AB assay; assay type: biochemical; details: 600 mM Hyp; for inhibition of HYPDH activity: up to 5 mM; for IC50: 5 min preincubation, compound up to 5 mM
T1 sequence (Q9UF12 81-439 limits assumed): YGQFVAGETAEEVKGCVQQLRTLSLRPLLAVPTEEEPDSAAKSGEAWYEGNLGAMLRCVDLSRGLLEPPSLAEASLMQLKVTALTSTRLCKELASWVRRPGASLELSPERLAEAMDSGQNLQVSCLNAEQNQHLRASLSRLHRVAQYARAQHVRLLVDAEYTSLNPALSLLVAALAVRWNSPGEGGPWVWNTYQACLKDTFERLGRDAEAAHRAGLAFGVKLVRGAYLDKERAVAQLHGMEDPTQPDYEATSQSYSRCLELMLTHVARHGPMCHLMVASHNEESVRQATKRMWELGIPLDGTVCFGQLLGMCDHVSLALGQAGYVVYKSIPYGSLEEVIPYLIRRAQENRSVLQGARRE
How it was run: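 Purified PRODH2 157–515 at 200 nM in 50 mM HEPES pH 7.5 with 4 mM o-AB and 200 μM CoQ1 as electron acceptor, 25°C. Test compound (up to 5 mM) was preincubated with enzyme for 5 min, then 600 mM Hyp was added. Product–o-AB adduct was followed at 443 nm. Percent activity versus concentration was fit assuming single-site binding to give IC50. Stocks were aqueous, except one in DMSO (3% final).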

human PRODH2 157–515 [2] = target: T2, human PRODH2 157–515 (Homo sapiens, UniProt Q9UF12); experiment: Steady-state kinetic analysis with the o-AB assay; assay type: biochemical; details: for reaction as substrate: tested at 500 mM
T2 sequence (Q9UF12 81-439 limits assumed): T1 sequence (Q9UF12 81-439 limits assumed)

human PRODH2 157–515 [3] = target: T2, human PRODH2 157–515; experiment: Steady-state kinetics with ubiquinone analogues as electron acceptors; assay type: biochemical; details: for ability to support Hyp turnover as electron acceptor: Triton X-100 included with CoQ4
human PRODH2 157–515 [4] = target: T2, human PRODH2 157–515; experiment: Anaerobic titration with Hyp; assay type: binding; details: Kd from anaerobic titration versus Km from o-AB assay
human PRODH2 157–515 [5] = target: T2, human PRODH2 157–515; experiment: Sulfite reactivity; assay type: binding
How it was run: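 The flavin spectrum was recorded until absorbance stabilised, and ΔA455 was fit hyperbolically for Kd. For adduct reversibility, a proline-analogue inhibitor (1–5 mM final) was added and incubated for 30 min before the spectrum was re-acquired.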

[6] = target: Helicobacter hepaticus PutA; details: read-out: Kd for sulfite binding; ref [34], [45]; cited from earlier work
[7] = tested on: PRODH homologue of Saccharomyces cerevisiae; details: ref [43], [45]; cited from earlier work
E. coli PutA = details: ref [43], [45]; cited from earlier work
human PRODH1 = details: read-out: Kd for sulfite binding; ref [34], [45]; cited from earlier work

SMILES: O=C(O)[C@H]1C[C@@H](O)CN1 (relative stereo) [cis-4-OH-D-proline]
inhibition of HYPDH activity [1]: did not cause inhibition
reaction as substrate (human PRODH2 157–515 [2]; 200 μM CoQ1): does not react

IC50 [1]: 2900 ± 100 µM
SMILES: O=C(O)c1cc(O)[nH]n1 [5-OH-1H-pyrazole-3-COOH]

SMILES: O=C(O)[C@@H]1CC[C@@H](O)C1 [(1R, 3R) 3-OH-cyclopentane carboxylic acid]
IC50 [1]: 2100 ± 100 µM

SMILES: O=C(O)[C@H]1CC[C@@H](O)C1 [(1S, 3R) 3-OH-cyclopentane carboxylic acid]
inhibition of HYPDH activity [1]: did not cause inhibition
inhibition of HYPDH activity ([1]; listed as (1S, 3R) 3-OH-cyclopentane-COOH): did not inhibit

kcat (human PRODH2 157–515 [3]; 0–400 μM ubiquinone analogue, 600 mM Hyp, 50 mM HEPES pH 7.5): 0.19 ± 0.01 s⁻¹
Km (human PRODH2 157–515 [3]; 0–400 μM ubiquinone analogue, 600 mM Hyp, 50 mM HEPES pH 7.5, 4 mM o-AB, 200 nM PRODH2 157–515): 124 ± 19 µM
ability to support Hyp turnover as electron acceptor (human PRODH2 157–515 [3]; 600 mM Hyp): support Hyp turnover
SMILES: COC1=C(OC)C(=O)C(CC=C(C)C)=C(C)C1=O [CoQ1, Coenzyme Q1]

ability to support Hyp turnover as electron acceptor (human PRODH2 157–515 [3]; 600 mM Hyp): inability to use
SMILES: COC1=C(OC)C(=O)C(C/C=C(\C)CCC=C(C)C)=C(C)C1=O [CoQ2]

ability to support Hyp turnover as electron acceptor (human PRODH2 157–515 [3]; 600 mM Hyp): inability to use
SMILES: COC1=C(OC)C(=O)C(C/C=C(\C)CC/C=C(\C)CC/C=C(\C)CCC=C(C)C)=C(C)C1=O [CoQ4]

SMILES: CC1=C(C)C(=O)C(C)=C(C)C1=O [Duroquinone]
ability to support Hyp turnover as electron acceptor (human PRODH2 157–515 [3]; 600 mM Hyp): support Hyp turnover

SMILES: O=C(O)[C@@H]1C[C@@H](O)CN1 [Hyp, trans-4-hydroxy-L-proline]
fold lower Kd than Km (human PRODH2 157–515 [4]): ~ 1600 fold and 1600 fold
fold difference in kcat/Km (specificity constant), Hyp over Pro (human PRODH2 157–515 [2]; 200 μM CoQ1): 12 fold and ~ 12 fold
fold lower kcat with O2 than with CoQ1 as electron acceptor (human PRODH2 157–515 [2]; air saturated buffer versus 200 μM CoQ1): ~ 100 fold

Ki (human PRODH2 157–515 [3]): 306 ± 34 µM
ability to support Hyp turnover as electron acceptor (human PRODH2 157–515 [3]; 600 mM Hyp): support Hyp turnover
SMILES: CC1=CC(=O)c2ccccc2C1=O [Menadione]

saturation of PRODH2 by substrate (human PRODH2 157–515 [2]; up to 750 mM Pro, 200 μM CoQ1): unable to saturate
SMILES: O=C(O)[C@@H]1CCCN1 [Pro, L-proline]

SMILES: O=C(O)C1CCCO1 (stereo not shown) [THFA, tetrahydrofuroic acid]
IC50 [1]: 1500 ± 100 µM
reversal of the sulfite adduct (flavin spectrum) (human PRODH2 157–515 [5]; 1–5 mM THFA added, 30 min incubation): returned the flavin spectrum to the oxidized state

SMILES: O=S([O-])[O-].[Na+].[Na+] [sulfite, sodium sulfite]
Kd [6]: 400 µM
sulfite binding [7]: do not bind
time for the spectrum to reach equilibrium (adduct formation) (human PRODH2 157–515 [5]; aerobic, 25 °C): ~ 6 h
Kd (human PRODH2 157–515 [5]; read-out: Kd for sulfite binding, 50 μM PRODH2 157–515, 50 mM potassium phosphate pH 7.6, 25 °C, 6 h equilibration): 64 ± 7.7 µM
sulfite binding (E. coli PutA): do not bind
Kd (human PRODH1): 10400 µM

SMILES: O=C(O)C1CC(O)CN1 [trans-4-OH-D-proline]
inhibition of HYPDH activity [1]: did not cause inhibition
reaction as substrate (human PRODH2 157–515 [2]; 200 μM CoQ1): does not react
